Source: PubChem
tolC growth inh – growth inhibitors of E. coli BW25113 tolC mutant. AID 573. growth inhibition, % at 10 µM (by protocol). OD615. 65,000 tested, 2.2% active;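 active means growth inhibition at or above a cutoff equal to the mean over every tested compound plus 3 SD, cut at about 60% in these data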;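 further: growth measured after 20 h incubation at 37 °C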
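Test system: tolC-deleted E. coli BW25113; medium: LB with kanamycin 50 µg/mL; compound: single-point testing at 10 µM; incubation: 20 h compound exposure of bacteria at 37 °C; signal: OD at 615 nm; evaluation: growth inhibition in percent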
Hsp90 inh – displaces geldanamycin probe from tumor Hsp90. NCI-N417 lysate Hsp90, Cy3B-geldanamycin FP displacement. 64,000 tested, 0.35% active. P07900. inhibition, % at 30 µM;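 active means inhibition above 50%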;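 further: 0% = tracer plus lysate wells and 100% = tracer alone without lysate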
M1 antag – M1 muscarinic receptor (rat) antagonism; P08482; CHO-M1 cells, Fluo-4 calcium, ACh EC80 antagonist mode; stronger effect = lower value; B-score at 10 µM; 64,000 tested, 3.4% active; AID 628;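 active means calcium fluorescence response, raw or row-and-column corrected B-score, differing from the plate sample mean either way at a set confidence level, mostly lower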
Target sequence (P08482 whole entry, looked up): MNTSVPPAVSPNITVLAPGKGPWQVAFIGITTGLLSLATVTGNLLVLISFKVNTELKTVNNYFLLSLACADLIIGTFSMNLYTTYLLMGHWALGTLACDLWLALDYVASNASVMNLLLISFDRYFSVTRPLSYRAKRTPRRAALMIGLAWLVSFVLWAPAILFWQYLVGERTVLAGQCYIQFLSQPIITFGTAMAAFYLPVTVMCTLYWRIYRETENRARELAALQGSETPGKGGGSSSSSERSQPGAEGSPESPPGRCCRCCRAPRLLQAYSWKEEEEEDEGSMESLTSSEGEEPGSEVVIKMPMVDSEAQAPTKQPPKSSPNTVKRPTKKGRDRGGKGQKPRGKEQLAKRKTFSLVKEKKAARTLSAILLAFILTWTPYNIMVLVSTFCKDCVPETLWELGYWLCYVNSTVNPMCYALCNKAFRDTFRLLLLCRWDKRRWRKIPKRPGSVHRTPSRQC
BAP1 block – human BAP1 deubiquitinase inhibition | Q92560 | recombinant BAP1, Ub-AMC hydrolysis fluorescence kinetic; stronger effect = lower value | calls only at 20 µM | 72,000 tested, 0.48% active;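 active means activity remaining at or below 50% of control, provided the compound also passes the data quality filters; inactive means the rest, including low values that fail the filters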;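 further: 100% = DMSO wells rate and 0% = substrate alone blank rate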
M1 agonist – activates the M1 muscarinic receptor. CHO-M1 cells, Fluo-4 calcium fluorescence, agonist mode; stronger effect = higher value. B-score at 10 µM. 64,000 tested, 3% active;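 active means fluorescence rise, raw or as B-score row- and column-corrected plate score, outside the 99.7% band of its plate's samples, either direction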
Ecoli WT expand – E. coli BW25113 growth inhibition, expanded screen | growth inhibition, % at 100 µM | 98,000 tested, 0.15% active | OD600 absorbance;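 active means growth inhibition above about 50% at one test dose, limit read from the data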;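 further: growth measured after 20 h incubation at 37 °C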
Active calls of the source: *; i = inactive; / = no result given. Rows were chosen to be rich in hits. Some 5.1% of all compounds tested hit in one or more screens of this group.

SMILES	tolC growth inh	Hsp90 inh	M1 antag	BAP1 block	M1 agonist	Ecoli WT expand
COc1ccc2[nH]c3c(=O)n(CCCCC(=O)N4CCCC4)c(=S)[nH]c3c2c1	100*	-4	0.19	i	0.12	1
O=C(c1ccc(COc2ccccc2Cl)o1)N1CCN(c2ccccc2)CC1	84*	-2	2	i	0.37	-26
Cc1nc(N2CCN(Cc3ccccc3)CC2)nc2c1C(=O)CC(c1ccco1)C2 (stereo not given)	79*	-7	-0.09	i	-0.52	-8
COc1cccc(-c2nc(-c3ccccc3)no2)c1	99*	-5	0.091	i	-0.2	3
COc1ccc(S(=O)(=O)C(C#N)c2nc3ccccc3nc2N2CCCCC2)cc1 (stereo not given)	28	/	0.12	/	-0.26	-3
O=C(c1cc2nc(-c3ccco3)cc(C(F)(F)F)n2n1)N1CCN(c2ccccc2)CC1	71*	-5	-0.51	i	2.3	-7
CCOC(=O)c1oc2ccc(S(=O)(=O)n3nc(-c4ccccc4)cc3N)cc2c1C	/	/	/	/	/	-10
C/C(CCc1oc2ccccc2c1-c1ccc(C)o1)=N/O	98*	-2	0.093	i	0.35	8
CCSC(C)CC1C/C(=N/O)c2c(CC)noc2C1 (stereo not given)	61*	1	/	i	/	10
O=C(OC(c1ccccc1)c1nccc2ccccc12)c1cccs1 (stereo not given)	/	/	/	i	/	/
CC(=O)NC(=O)c1cc2c(ccc3ccccc32)oc1=Nc1ccc(C(C)=O)cc1	/	/	/	i	/	/
O=C(COC(=O)c1ccc(N2C(=O)C3C4CCC(C4)C3C2=O)cc1)c1ccc([N+](=O)[O-])cc1 (stereo not given)	/	/	/	i	/	/
Cc1c(NC(=O)CSc2ccc3c(c2)OCCO3)c(=O)n(-c2ccccc2)n1C	-7	2	0.18	i	-0.53	3
CCc1nc(N2CCC(C)CC2)c2oc3ccccc3c2n1	100*	-2	-0.32	i	0.72	2
O=C(c1cccc(F)c1)N1CCN(C(=O)c2cc(-c3ccc(Cl)cc3Cl)on2)CC1	64*	6	-0.84	i	0.96	-14
CCOc1ccc(C2C(N3C(=O)c4ccc([N+](=O)[O-])cc4C3=O)C(=O)N2c2ccc(C)c(Cl)c2)cc1 (stereo not given)	/	/	/	i	/	/
COc1ccc(-c2nc(-c3cccs3)c(-c3cccs3)[nH]2)cc1O	97*	0	-0.3	i	1.4	-5
COc1ccccc1-c1cc(C(F)(F)F)nc(N2CCOCC2)n1	62*	/	0.13	/	0.48	12
CCN(CC)N=Nc1[nH]nc2nc(C)cc(C)c12	/	/	/	/	/	63*
CCn1c(N=Cc2ccccc2Cl)nc2ccccc21	/	/	/	i	/	/
COc1ccc(-c2cc(-c3cc(F)ccc3O)[nH]n2)cc1OC	81*	4	-0.019	i	-1.1	3
Cc1ccc2[nH]c3c(c2c1)CCc1cn[nH]c1-3	100*	1	0.61	i	0.61	39
O=C(CCS(=O)(=O)C(Cl)Cl)OCc1cccc(Oc2ccccc2)c1	/	/	/	i	/	/
O=C(c1cc(-c2ccco2)on1)N1CCN(c2ccccc2)CC1	7	-7	-0.22	i	-0.31	-4
Cc1nc(Nc2ncc3c(n2)CC(C)(C)CC3=O)nc2ccccc12	8	-2	0.56	i	-0.81	/
SMILES	tolC growth inh	Hsp90 inh	M1 antag	BAP1 block	M1 agonist	Ecoli WT expand
CCN(CCCNC(=O)c1[nH]c(C)c(C(C)=O)c1C)c1cccc(C)c1	98*	-9	-0.12	i	-0.82	-4
COc1ccc(NC(=O)c2cccc(N3C(=O)NC4CC3(C)Oc3ccccc34)c2)cc1 (stereo not given)	/	/	/	/	/	1
O=C(Nc1cccc(Cl)c1)c1cc2c(=O)oc3ccccc3c2s1	/	/	/	i	/	/
O=C(OC1CCc2ccccc2C1=O)c1ccccc1O (stereo not given)	68*	72*	-0.088	i	-0.52	6
Cn1c(=O)c(C(=S)NC(=O)C2CC2)c(N)n(Cc2ccccc2)c1=O	86*	1	-0.24	i	-0.21	-1
CC1(C)C(=O)OC(c2cc(Br)ccc2O)C(C)(C)C1=O (stereo not given)	63*	-3	-1.5	i	2.5	/
COc1cccc(C2=CC(c3ccc(N(C)C)cc3)n3nnnc3N2)c1 (stereo not given)	5	-5	-0.0011	i	0.59	-6
O=C1c2cccc3cccc(c23)C(=O)N1CCN1CCCCC1	/	/	/	i	/	/
COc1ccc(S(=O)(=O)N(CCCN2CCCC2=O)Cc2cc3c(C)cc(C)cc3[nH]c2=O)cc1	10	-3	-0.065	i	5.1*	4
COc1ccc(-n2sc3c(c2=S)-c2cc(C)ccc2N(C)C3(C)C)cc1OC	/	/	/	i	/	/
CCN1CCN(Cc2ccccc2NC(=O)Nc2ccc(C)cc2)CC1	-6	-4	-1	i	-0.46	7
Cc1ccc([N+](=O)[O-])cc1NC(=O)c1cncc(Br)c1	/	/	/	i	/	/
O=c1cc(-c2ccccc2)[nH]n1-c1nc2ccccc2[nH]1	/	-8	-0.46	i	-0.97	55*
CC(O)C12c3ccccc3C(c3ccccc31)C1C(=O)N(c3cccc(Br)c3)C(=O)C12 (stereo not given)	/	/	/	i	/	/
COc1ccc(C(=O)CSC2=C(C#N)C3(CCCCC3)C(C#N)=C(N)N2)cc1	9	-12	-0.37	i	3.8	-8
C/C(NCc1cccnc1)=C(\C#N)C(=O)NCc1ccccc1	-12	-1	2.2*	i	0.64	-2
CN(C)c1ccc(/C=N/n2ncc3ccccc32)cc1	62*	/	0.013	/	-0.038	-4
COc1cc2c(=O)n(Cc3ccco3)c(=O)n(CC(=O)c3ccc(Br)cc3)c2cc1OC	-6	0	-0.23	i	-0.61	-1
COC(=O)c1sc(N2C(=O)C(O)=C(C(=O)c3ccc(C)o3)C2c2ccc(F)cc2)nc1C (stereo not given)	65*	-8	0.053	i	-0.42	-8
Fc1cccc(Cl)c1Cn1nnc(-c2ccc3c(c2)OCO3)n1	63*	1	0.5	i	0.07	-8
COc1ccc(CN(C(=O)CN2C(=O)COc3ccccc32)C2CCCC2)c(OC)c1	71*	0	-0.64	i	0.14	-5
Cc1nnc2sc(-c3ccncc3)nn12	-27	-2	-1.4	i	0.23	-10
CC1CC(N(C(=O)c2ccco2)c2ccccc2)c2ccccc2N1 (stereo not given)	68*	1	0.21	i	0.048	1
CC(C)c1ccc(-c2nnn(Cc3nc4ccccc4s3)n2)cc1	80*	3	-0.12	i	0.033	-15
NC(=O)c1occ2ccccc12	/	/	/	i	/	/
